In ChEMBL document CHEMBL4371006, “Discovery of N-[4-(Quinolin-4-yloxy)phenyl]benzenesulfonamides as Novel AXL Kinase Inhibitors” (J Med Chem, 2018):
Activity calls are given as the source filed them. The calls are words filed in the database; no cut-off is given here.

What was measured:
[1] = molecular target: Insulin receptor (Homo sapiens) (UniProt P06213); assay: Inhibition of INSR (unknown origin) using fluorescence labeled peptide as substrate at 10 uM by IMAP assay
In short: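 IMAP fluorescence-polarization kinase assay at 10 µmol/L compound, run in triplicate by a contract lab. A fluorescently labeled substrate peptide is phosphorylated, then nanoparticles carrying trivalent metal bind the phosphopeptide and slow its rotation. Read-out is fluorescence polarization, expressed as percent inhibition.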

[2] = molecular target: Tyrosine-protein kinase SYK (Homo sapiens) (UniProt P43405); assay: Binding affinity to SYK (unknown origin) at 10 uM
[3] = molecular target: Serine/threonine-protein kinase B-raf (Homo sapiens) (UniProt P15056); assay: Inhibition of BRAF (unknown origin) at 10 uM by reporter probe displacement binding assay
[4] = molecular target: Dual specificity mitogen-activated protein kinase kinase 5 (Homo sapiens, UniProt Q13163); assay: Binding affinity to MAP2K5 in SILAC-labeled human MDA-MB-231 cells lysate by mass spectrometry based kinAffinity assay; type: subcellular
In short: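 Chemical proteomics: MDA-MB-231 lysate bound to matrix of immobilized broad kinase inhibitors at several densities (BC50), then competed with increasing free compound (CC50); proteins quantified by mass spectrometry, Kd via Cheng-Prusoff. Two competition formats run in parallel to check equilibrium.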

[5] = molecular target: Tyrosine-protein kinase Tec (Homo sapiens, UniProt P42680); assay: Binding affinity to TEC in SILAC-labeled human MDA-MB-231 cells lysate by mass spectrometry based kinAffinity assay; type: subcellular
In short: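 MDA-MB-231 lysate applied to KinAffinity matrix of immobilized broadband kinase inhibitors at graded densities to obtain BC50 per target. Competition then run with increasing free compound to give CC50; Kd derived by Cheng-Prusoff. Two competition experiments in parallel to check equilibrium, one with lysate pre-incubated with compound before adding matrix. Quantitation by mass spectrometry.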

Insulin receptor (Homo sapiens), sequence (P06213 28-758 limits assumed): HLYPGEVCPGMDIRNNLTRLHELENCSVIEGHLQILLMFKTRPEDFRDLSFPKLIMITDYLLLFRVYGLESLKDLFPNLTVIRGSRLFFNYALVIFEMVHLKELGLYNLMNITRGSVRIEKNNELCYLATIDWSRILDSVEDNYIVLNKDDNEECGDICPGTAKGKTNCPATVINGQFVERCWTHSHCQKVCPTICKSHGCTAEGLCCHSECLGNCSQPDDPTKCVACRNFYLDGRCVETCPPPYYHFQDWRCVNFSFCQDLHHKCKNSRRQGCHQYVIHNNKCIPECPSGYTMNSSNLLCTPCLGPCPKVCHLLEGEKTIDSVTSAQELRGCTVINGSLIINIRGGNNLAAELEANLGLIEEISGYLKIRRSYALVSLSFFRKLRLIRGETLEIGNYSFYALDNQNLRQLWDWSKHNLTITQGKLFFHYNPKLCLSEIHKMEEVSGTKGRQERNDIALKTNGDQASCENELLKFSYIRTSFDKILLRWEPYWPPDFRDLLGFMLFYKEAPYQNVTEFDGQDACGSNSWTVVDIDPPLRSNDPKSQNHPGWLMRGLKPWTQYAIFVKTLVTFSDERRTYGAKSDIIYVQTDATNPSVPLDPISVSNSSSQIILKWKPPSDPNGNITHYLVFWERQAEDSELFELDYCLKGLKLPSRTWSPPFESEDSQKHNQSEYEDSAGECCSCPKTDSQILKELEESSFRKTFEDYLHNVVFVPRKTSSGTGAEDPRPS
Insulin receptor (Homo sapiens), sequence (P06213 763-1382 limits assumed): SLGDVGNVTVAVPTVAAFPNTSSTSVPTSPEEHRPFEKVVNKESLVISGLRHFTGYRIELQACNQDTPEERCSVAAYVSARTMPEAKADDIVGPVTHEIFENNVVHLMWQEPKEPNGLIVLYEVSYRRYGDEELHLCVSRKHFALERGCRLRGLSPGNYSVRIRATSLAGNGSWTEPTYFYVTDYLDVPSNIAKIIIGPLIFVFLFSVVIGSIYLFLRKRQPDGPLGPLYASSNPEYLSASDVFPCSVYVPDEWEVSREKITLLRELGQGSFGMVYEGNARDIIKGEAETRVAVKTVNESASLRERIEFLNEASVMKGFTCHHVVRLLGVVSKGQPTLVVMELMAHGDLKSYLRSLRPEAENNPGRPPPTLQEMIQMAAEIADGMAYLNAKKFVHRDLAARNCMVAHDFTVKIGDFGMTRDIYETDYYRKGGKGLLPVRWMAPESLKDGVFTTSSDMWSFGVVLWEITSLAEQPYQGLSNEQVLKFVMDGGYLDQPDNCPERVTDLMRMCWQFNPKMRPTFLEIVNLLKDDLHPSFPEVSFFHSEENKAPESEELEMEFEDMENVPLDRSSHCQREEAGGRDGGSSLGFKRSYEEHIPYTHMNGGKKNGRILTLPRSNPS
Dual specificity mitogen-activated protein kinase kinase 5, sequence (Q13163 whole entry): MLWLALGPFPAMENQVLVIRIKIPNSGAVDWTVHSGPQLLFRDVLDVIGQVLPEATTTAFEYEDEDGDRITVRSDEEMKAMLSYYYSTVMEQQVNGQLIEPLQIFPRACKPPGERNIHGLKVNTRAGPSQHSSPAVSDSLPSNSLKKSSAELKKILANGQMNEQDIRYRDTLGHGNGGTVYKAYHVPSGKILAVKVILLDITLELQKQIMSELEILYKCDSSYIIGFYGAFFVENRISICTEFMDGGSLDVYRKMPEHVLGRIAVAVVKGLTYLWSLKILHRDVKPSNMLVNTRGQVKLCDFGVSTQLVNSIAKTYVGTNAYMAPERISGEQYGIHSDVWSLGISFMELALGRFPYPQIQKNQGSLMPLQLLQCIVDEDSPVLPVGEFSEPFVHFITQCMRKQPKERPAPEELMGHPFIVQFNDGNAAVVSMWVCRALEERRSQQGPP
Tyrosine-protein kinase Tec, sequence (P42680 whole entry): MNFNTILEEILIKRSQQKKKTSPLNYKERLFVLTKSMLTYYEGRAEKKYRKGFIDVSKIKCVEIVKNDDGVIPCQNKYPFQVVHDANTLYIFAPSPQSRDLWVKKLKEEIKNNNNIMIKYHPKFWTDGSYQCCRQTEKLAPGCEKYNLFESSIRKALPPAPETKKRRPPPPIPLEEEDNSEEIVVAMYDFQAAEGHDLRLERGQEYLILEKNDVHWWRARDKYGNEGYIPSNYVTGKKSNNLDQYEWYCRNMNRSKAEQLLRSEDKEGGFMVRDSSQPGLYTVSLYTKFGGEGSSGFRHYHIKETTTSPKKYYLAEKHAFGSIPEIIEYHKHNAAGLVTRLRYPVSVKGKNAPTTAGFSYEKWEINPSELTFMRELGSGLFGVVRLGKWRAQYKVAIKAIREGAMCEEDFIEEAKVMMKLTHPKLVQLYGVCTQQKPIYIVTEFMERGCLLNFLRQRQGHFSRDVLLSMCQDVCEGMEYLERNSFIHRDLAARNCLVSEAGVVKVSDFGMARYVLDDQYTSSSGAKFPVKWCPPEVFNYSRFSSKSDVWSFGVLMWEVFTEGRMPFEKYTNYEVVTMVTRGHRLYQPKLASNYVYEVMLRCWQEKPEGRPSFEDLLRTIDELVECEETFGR
Serine/threonine-protein kinase B-raf (Homo sapiens), sequence (P15056 whole entry): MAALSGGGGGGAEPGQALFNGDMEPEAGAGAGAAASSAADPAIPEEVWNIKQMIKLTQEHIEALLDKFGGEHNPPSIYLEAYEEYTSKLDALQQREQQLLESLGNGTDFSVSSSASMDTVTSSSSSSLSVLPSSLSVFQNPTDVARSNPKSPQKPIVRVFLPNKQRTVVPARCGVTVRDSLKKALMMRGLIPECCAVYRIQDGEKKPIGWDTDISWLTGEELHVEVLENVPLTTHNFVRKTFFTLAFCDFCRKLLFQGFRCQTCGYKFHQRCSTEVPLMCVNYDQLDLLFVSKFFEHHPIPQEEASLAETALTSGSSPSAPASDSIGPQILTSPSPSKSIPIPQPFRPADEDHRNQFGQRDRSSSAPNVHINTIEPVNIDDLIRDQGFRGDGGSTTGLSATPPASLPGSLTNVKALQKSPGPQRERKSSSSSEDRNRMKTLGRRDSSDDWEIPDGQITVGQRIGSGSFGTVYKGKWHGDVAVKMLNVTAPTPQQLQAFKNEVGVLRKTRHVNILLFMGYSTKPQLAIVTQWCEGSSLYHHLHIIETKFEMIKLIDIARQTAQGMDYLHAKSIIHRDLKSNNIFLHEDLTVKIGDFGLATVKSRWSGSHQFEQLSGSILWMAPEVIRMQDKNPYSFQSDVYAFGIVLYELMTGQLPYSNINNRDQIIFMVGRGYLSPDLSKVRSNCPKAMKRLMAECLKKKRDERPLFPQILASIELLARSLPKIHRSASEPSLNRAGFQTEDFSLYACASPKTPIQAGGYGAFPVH

## COc1cc2c(Oc3ccc(NS(=O)(=O)c4ccccc4C(F)(F)F)cc3F)ccnc2cc1OCCCN1CCN(C)CC1
[1]
  inhibition: Active
[2]
  inhibition: Active
[3]
  inhibition: Active

## COc1cc2c(Oc3ccc(NS(=O)(=O)c4c(F)cccc4F)cc3F)ccnc2cc1OCCCN1CCN(C)CC1
[4]
  Kd(free): 539 nM
[5]
  Kd(free): > 3674 nM
